Measurements: ChEMBL document CHEMBL5038578, “Design, Synthesis, and Biological Evaluation of Peptidomimetic Aldehydes as Broad-Spectrum Inhibitors against Enterovirus and SARS-CoV-2” (J Med Chem, 2022)

Experiments:
[1] = Inhibition of Human enterovirus 71 3C-like protease expressed in Escherichia coli BL21 (DE3) cells using Dacyl-KTSAVLQSGFRKMEEdans as fluorogenic substrate incubated for 10 mins by FRET assay; set-up: species or system Enterovirus A71
Procedure, shortened: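 EV71 3Cpro expressed with N-terminal His-SUMO2 tag, tag cut by SENP2, then purified on Ni-NTA, Q-Sepharose and Superdex200. Enzyme at 5 μM final, preincubated 10 min with serial compound dilutions in 25 mM Tris pH 8.0, 150 mM NaCl, 10% glycerol. Fluorescence read at ex 340/em 490 nm. IC50 (mean ± SD, ≥3 experiments) by nonlinear regression.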

Enterovirus A71 = assay: Antiviral activity against Human enterovirus 71 BrCr infected in human RD cells assessed as reduction in virus-induced cytopathic effect incubated for 4 days by MTS/PMS assay; assay type: functional, organism-based; details: Enterovirus A, 96 h
Procedure, shortened: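 RD cells (2.5 × 10^4/well) adhered overnight, then infected with EV71 BrCr and given serial compound dilutions. Incubated 4 days, until full CPE in virus controls. Viability by MTS/PMS, absorbance at 498 nm after 1–2 h at 37 °C. Normalised to infected and uninfected untreated controls; EC50 by curve fitting.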

[2] = Cytotoxicity against human RD cells assessed as reduction in cell viability measured after 4 days by MTS/PMS assay; assay type: toxicity, cell-based; details: time 4 day
rhinovirus A2 = assay: Antiviral activity against wild type Rhinovirus-A02 infected in HeLa cells assessed as reduction in virus-induced cytopathic effect incubated for 3 days by MTS/PMS assay; assay type: functional, cell-based; details: Rhinovirus A, 72 h
rhinovirus B14 = assay: Antiviral activity against wild type Human rhinovirus B14 infected in HeLa cells assessed as reduction in virus-induced cytopathic effect incubated for 3 days by MTS/PMS assay; assay type: functional, organism-based; details: Rhinovirus B, 72 h
enterovirus D68 = assay: Antiviral activity against Human enterovirus 68 infected in HeLa cells assessed as reduction in virus-induced cytopathic effect incubated for 4 days by MTS/PMS assay; assay type: functional, organism-based; details: Enterovirus D, 96 h
Coxsackievirus A21 = assay: Antiviral activity against Human coxsackievirus A21 infected in HeLa cells assessed as reduction in virus-induced cytopathic effect incubated for 3 days by MTS/PMS assay; assay type: functional, organism-based; details: Enterovirus C, 72 h
Coxsackievirus B3 = assay: Antiviral activity against Human coxsackievirus B3 infected in Vero cells assessed as reduction in plaque formation treated 2 hrs post viral infection and measured 3 to 4 days post-infection by Giemsa staining based plaque reduction assay; assay type: functional, organism-based; details: Enterovirus B
[3] = Inhibition of SARS-CoV2 3C-like protease expressed in Escherichia coli BL21 (DE3) cells using Mca-AVLQSGFR-Lys(Dnp)-Lys-NH2 as fluorogenic substrate incubated for 10 mins by FRET assay; set-up: species or system Severe acute respiratory syndrome coronavirus 2
SARS-CoV-2 = assay: Antiviral activity against SARS Cov-2 infected in Vero E6 cells assessed as reduction in viral RNA replication measured 24 hrs post infection by qRT-PCR analysis; assay type: functional, organism-based; details: Severe acute respiratory syndrome coronavirus 2, Vero C1008, 24 h
[4] = Cytotoxicity against African green monkey Vero E6 cells assessed as reduction in cell viability incubated for 24 hrs by CCK8 assay; assay type: toxicity, cell-based, Vero C1008; details: chlorocebus sabaeus
Procedure, shortened: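 Vero E6 cells (2 × 10^4/well) exposed to graded compound concentrations for 24 h. Relative surviving cell number measured by CCK-8.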

SMILES	IC50 [1] [µM]	EC50 (Enterovirus A71) [µM]	CC50 at 96 h [2] [µM]	EC50 (rhinovirus A2) [µM]	EC50 (rhinovirus B14) [µM]	EC50 (enterovirus D68) [µM]	EC50 (Coxsackievirus A21) [µM]	EC50 (Coxsackievirus B3) [µM]	IC50 [3] [µM]	EC50 (SARS-CoV-2) [µM]	CC50 at 24 h [4] [µM]
CCOC(=O)/C=C/[C@H](C[C@@H]1CCNC1=O)NC(=O)[C@H](Cc1ccc(F)cc1)NC(=O)[C@@H](NC(=O)c1cc(C)on1)C(C)C	1.89	0.011	> 100	–	–	–	–	–	–	–	–
O=C[C@H](C[C@@H]1CCNC1=O)NC(=O)[C@H](Cc1ccccc1)NC(=O)/C=C/c1ccccc1	4.57	0.1	> 100	6.6	1.19	0.08	1.73	15.9	–	–	–
Cc1cc(C(=O)N[C@@H](Cc2ccccc2)C(=O)N[C@H](C=O)C[C@@H]2CCNC2=O)no1	2.09	0.32	> 100	–	–	–	–	–	–	–	–
O=C[C@H](C[C@@H]1CCNC1=O)NC(=O)[C@H](Cc1ccccc1)NC(=O)c1cccc2c1OCCO2	3.01	0.77	> 100	–	–	–	–	–	0.097	8.21	> 1000
O=C[C@H](C[C@@H]1CCNC1=O)NC(=O)[C@H](Cc1ccccc1)NC(=O)c1cn2cc(Br)ccc2n1	1.62	0.36	> 100	–	–	–	–	–	–	–	–
O=C[C@H](C[C@@H]1CCNC1=O)NC(=O)[C@H](Cc1ccccc1)NC(=O)c1cncc(F)c1	2.02	0.47	> 100	–	–	–	–	–	–	–	–
O=C[C@H](C[C@@H]1CCNC1=O)NC(=O)[C@H](Cc1ccccc1)NC(=O)c1ccc2c(c1)OCCO2	2.21	0.3	> 100	–	–	–	–	–	–	–	–
O=C[C@H](C[C@@H]1CCNC1=O)NC(=O)[C@H](Cc1ccccc1)NC(=O)C1=Cc2cc(Cl)ccc2OC1	4.34	0.07	16.4	–	–	–	–	–	0.12	0.25	299
Cc1nc2ccccc2nc1C(=O)N[C@@H](Cc1ccccc1)C(=O)N[C@H](C=O)C[C@@H]1CCNC1=O	3.04	0.37	> 100	–	–	–	–	–	0.065	0.44	603
COC(=O)/C=C/[C@H](C[C@@H]1CCNC1=O)NC(=O)[C@H](Cc1ccccc1)NC(=O)/C=C/c1ccccc1	1.73	1.21	> 100	1.68	1.65	0.1	3.62	77.7	–	–	–
O=C[C@H](C[C@@H]1CCNC1=O)NC(=O)[C@H](Cc1ccccc1)NC(=O)c1ccc2[nH]ccc2c1	3.83	0.69	> 100	–	–	–	–	–	–	–	–
O=C(/C=C/c1ccccc1)N[C@@H](Cc1ccccc1)C(=O)N[C@H](/C=C/C(=O)OCc1ccccc1)C[C@@H]1CCNC1=O	2.06	3.1	> 100	–	–	–	–	–	–	–	–
O=C[C@H](C[C@@H]1CCNC1=O)NC(=O)[C@H](Cc1ccccc1)NC(=O)c1ccc2ccccc2n1	13	0.12	> 100	–	–	–	–	–	0.14	0.43	627
O=C[C@H](C[C@@H]1CCNC1=O)NC(=O)[C@H](Cc1ccccc1)NC(=O)c1ccc2c(c1)OCO2	1.47	0.22	> 100	–	–	–	–	–	0.078	1.35	> 1000
CC(C)[C@H](NC(=O)c1cc2ccccc2o1)C(=O)N[C@@H](Cc1ccccc1)C(=O)N[C@H](C=O)C[C@@H]1CCNC1=O	2.43	0.096	> 100	–	–	–	–	–	0.067	5.62	> 1000
O=C[C@H](C[C@@H]1CCNC1=O)NC(=O)[C@H](Cc1ccccc1)NC(=O)c1ccc2ccc(Br)cc2n1	3.22	0.094	46.2	–	–	–	–	–	0.24	0.35	823
O=C[C@H](C[C@@H]1CCNC1=O)NC(=O)[C@H](Cc1ccccc1)NC(=O)c1ccc2occc2c1	2.37	0.29	> 100	–	–	–	–	–	0.059	0.76	> 1000
O=C[C@H](C[C@@H]1CCNC1=O)NC(=O)[C@H](Cc1ccccc1)NC(=O)c1cc2ccccc2o1	2.44	0.093	> 100	–	–	–	–	–	0.08	0.49	> 1000
CC(C)[C@H](NC(=O)c1cc2ccccc2[nH]1)C(=O)N[C@@H](Cc1ccccc1)C(=O)N[C@H](C=O)C[C@@H]1CCNC1=O	4.16	0.12	72.5	1.02	0.98	0.26	0.51	9.15	0.068	4.22	> 1000
Cc1cc(C(=O)N[C@H](C(=O)N[C@@H](Cc2ccccc2)C(=O)N[C@H](C=O)C[C@@H]2CCNC2=O)C(C)C)no1	6.73	0.09	> 100	–	–	–	–	–	0.067	> 2	> 1000
O=C[C@H](C[C@@H]1CCNC1=O)NC(=O)[C@H](Cc1ccccc1)NC(=O)c1cnc2ccccc2n1	3.6	0.14	> 100	–	–	–	–	–	–	–	–
CC(C)[C@H](NC(=O)c1ccc2c(c1)OCCO2)C(=O)N[C@@H](Cc1ccccc1)C(=O)N[C@H](C=O)C[C@@H]1CCNC1=O	4.04	0.44	> 100	–	–	–	–	–	–	–	–
